What is called IC50 is the concentration needed to halve the response being measured. In general, MIC refers to the least concentration at which growth counts as inhibited. Lower therefore signals a more susceptible organism. The EC50 is the concentration giving half of the maximal effect.

≈ marks a conversion by molar mass, not a printed value. Calls of active or inactive are those of the source. No cut-off for these calls is given here. Bounds are passed on as bounds.

Assay [1] deals with PC-12. The assay can be described thus: Neuroprotective activity against glutamate-induced cell damage in rat PC12 cells assessed as increase in cell viability at 10 uM pretreated followed by glutamate challenge and measured after 24 hrs by MTT assay. The format is functional, cell-based.
Assay [2] deals with Staphylococcus aureus. The assay can be described thus: Antibacterial activity against methicillin-resistant Staphylococcus aureus ATCC 43300 after 24 hrs by double dilution method. The format is functional, organism-based.
The test system of assay [3] is PC-12. Kind of assay: Neuroprotective activity against glutamate-induced cell damage in rat PC12 cells assessed as cell viability at 50 uM pretreated followed by glutamate challenge and measured after 24 hrs by MTT assay (reference value: 49.14 +/- 3.15%). The format is functional. As to conditions: read-out: Activity. (Tetrazolium assays rely on reduction of a dye to a coloured formazan, in cell work by metabolically active cells.)

A further assay has as its system SGC-7901. The assay can be described thus: Cytotoxicity against human SGC7901 cells after 48 hrs by MTT assay. The format is functional, cell-based. As to conditions: SGC-7901, 48 h.
Assay [4] in a line: Cytotoxicity against human […] cells after 48 hrs by MTT assay. The format is functional, cell-based.
The subject of a further assay is A549. Kind of assay: Cytotoxicity against human A549 cells after 48 hrs by MTT assay. Particulars: A549, 48 h. The format is functional, cell-based.
Assay [5] has as its system Staphylococcus aureus. The assay can be described thus: Antibacterial activity against Staphylococcus aureus ATCC 25923 after 24 hrs by double dilution method. The format is functional, organism-based.
The subject of the next assay is Escherichia coli. The assay can be described thus: Antibacterial activity against Escherichia coli ATCC 25922 after 24 hrs by double dilution method. The format is functional, organism-based.
Assay [6] relates to Thoracic aorta. Kind of assay: Vasorelaxant activity in Sprague-Dawley rat thoracic aortic ring assessed as inhibition of KCl-induced contraction. The format is functional, tissue-based. Put shortly: (§1)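 Rat aortic rings precontracted with phenylephrine (PHE) or KCl; relaxation measured over a range of concentrations and EC50 derived. Positive controls were phentolamine mesylate and methoxyverapamil.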

A further assay has as its system MCF7. The assay can be described thus: Cytotoxicity against human MCF7 cells after 48 hrs by MTT assay. The format is functional, cell-based. As to conditions: MCF7, 48 h.
For assay [7], the system named is Thoracic aorta. Kind of assay: Vasorelaxant activity in Sprague-Dawley rat thoracic aortic ring assessed as inhibition of KCl-induced contraction at 50 uM. The format is functional, tissue-based. Put shortly:
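Rat aortic rings contracted with KCl; relaxation measured with test agent at a single concentration of 50 μM. Methoxyverapamil and phentolamine mesylate were the positive controls.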

A further assay concerns Candida albicans. The assay can be described thus: Antifungal activity against Candida albicans CMCC 98001 after 24 hrs by double dilution method. The format is functional. Particulars: CMCC 98001, 24 h.
Assay [8] concerns Thoracic aorta. The assay can be described thus: Vasorelaxant activity in Sprague-Dawley rat thoracic aortic ring assessed as inhibition of phenylephrine-induced contraction. The format is functional, tissue-based. Put shortly: as §1

With `COCCOC(=O)C1=C(C)NC(C)=C(C(=O)OC(C)C)C1c1cccc([N+](=O)[O-])c1` (centres undefined), the outcome in the assay on PC-12 [1] was Active.
Take `C=C(C)[C@@H]1CC[C@H](C)[C@H](CCC(C)=O)C(=O)C1`: the outcome with Staphylococcus aureus [2], in the assay on Staphylococcus aureus [5] and in the assay on Escherichia coli was inactive. Besides, the viability at 50 µM with PC-12 [3] amounted to 78.7%. The IC50 (in the assay on SGC-7901; in assay [4]; with A549; in the assay with MCF7) was greater than 50 µM each time. Also, the inhibition entry in the assay with Thoracic aorta [6] was “Active”.
For the compound `C=C(C)[C@@H]1CCC(C)=C2C(=O)C=C(C)[C@@H]2C1`, the inhibition result in the assay with Thoracic aorta [7] is “inactive”. In addition, the result in the assay with Staphylococcus aureus [2], with Staphylococcus aureus [5] and in the assay with Escherichia coli was inactive. For the same compound, the IC50 (in the assay on SGC-7901; in assay [4]; with A549; in the assay on MCF7) was greater than 50 µM in each case.
With `C=C(C)[C@@H]1CC[C@H](C)[C@@H](CCC(C)=O)C(=O)C1`, in the assay with Thoracic aorta [7], the inhibition entry is “inactive”. For the same compound, the outcome in the assay with Staphylococcus aureus [2], in the assay on Staphylococcus aureus [5] and in the assay on Escherichia coli was inactive. Besides, in the assay with PC-12 [3], the viability at 50 µM was 75.7%. In addition, the IC50 (in the assay on SGC-7901; in [4]; with A549; in the assay with MCF7) was greater than 50 µM in each case.
For `C=C(C)[C@@H]1C[C@@H](O)C(=C)C2=CC[C@H](C)[C@@H]2C1`, the inhibition entry with Thoracic aorta [7] is “inactive”. In addition, the result with Staphylococcus aureus [2], with Staphylococcus aureus [5] and in the assay with Escherichia coli was inactive. The IC50 (in the assay on SGC-7901; in assay [4]; with A549; in the assay with MCF7) was greater than 50 µM throughout.
As to `C=C(C)[C@@H]1CC[C@H](C)[C@]23CC[C@](C)(O)[C@@]2(C1)O3`, in the assay on Thoracic aorta [7], the inhibition result was “inactive”. For the same compound, the outcome in the assay on Staphylococcus aureus [2], with Staphylococcus aureus [5] and in the assay with Escherichia coli was inactive. Further, the viability at 50 µM in the assay with PC-12 [3] was 65.5%. Also, the half-inhibitory concentration (IC50) (with SGC-7901; in [4]; with A549; in the assay on MCF7) was greater than 50 µM each time.
Compound `C=C(C)[C@@H]1CCC(=C)[C@]2(O)[C@@H](O)C[C@H](C)[C@@H]2C1` displayed an MIC in the assay with Candida albicans of 500 µM (≈ 118 µg/mL). Moreover, the outcome with Staphylococcus aureus [2], in the assay with Staphylococcus aureus [5] and in the assay on Escherichia coli was inactive. The half-inhibitory concentration (IC50) (in the assay on SGC-7901; in assay [4]; in the assay with A549; in the assay with MCF7) was greater than 50 µM each time. The inhibition result in the assay on Thoracic aorta [6] and in the assay on Thoracic aorta [8] was “Dose-dependent effect” in each case. In addition, the 50% effective concentration (EC50) with Thoracic aorta [8] worked out at 5.4 µM.
`C=C(C)[C@@H]1CC[C@](C)(O)[C@@H]2CC[C@H](C)[C@]2(O)C1`: the inhibition entry with Thoracic aorta [7] was “inactive”. Also, the result with Staphylococcus aureus [2], in the assay on Staphylococcus aureus [5] and with Escherichia coli was inactive. In addition, in the assay on PC-12 [3], the viability at 50 µM is 66.1%. Further, the IC50 (in the assay on SGC-7901; in assay [4]; with A549; in the assay on MCF7) was greater than 50 µM throughout.
Regarding `C=C(C)[C@@H]1CC[C@H](C)[C@@]23O[C@]2(C1)[C@@H](C)C[C@H]3O`, the MIC in the assay on Candida albicans came to 300 µM (≈ 70.9 µg/mL). Further, the outcome in the assay with Staphylococcus aureus [2], in the assay with Staphylococcus aureus [5] and in the assay on Escherichia coli was inactive. For the same compound, the 50% inhibitory concentration (IC50) (in the assay on SGC-7901; in assay [4]; in the assay with A549; with MCF7) was greater than 50 µM each time. Besides, the 50% effective concentration (EC50) was 24.2 µM in the assay on Thoracic aorta [6] and 1.6 µM in the assay on Thoracic aorta [8]. For the same compound, the inhibition result in the assay with Thoracic aorta [6] and with Thoracic aorta [8] was “Dose-dependent effect” in each case.
Take `C=C(C)[C@@H]1CC[C@@](C)(O)C2=C[C@@H](O)[C@H](C)[C@@H]2C1`: the inhibition entry in the assay with Thoracic aorta [7] is “inactive”. In addition, the outcome in the assay with Staphylococcus aureus [2], in the assay with Staphylococcus aureus [5] and in the assay on Escherichia coli was inactive. Moreover, the concentration for half-maximal inhibition (IC50) (in the assay with SGC-7901; in assay [4]; in the assay on A549; in the assay with MCF7) was greater than 50 µM each time.

The values above are taken from ChEMBL document CHEMBL4196186, “Absolute Configurations and Bioactivities of Guaiane-Type Sesquiterpenoids Isolated from Pogostemon cablin” (J Nat Prod, 2018).
